Data taken from ChEMBL document CHEMBL4049408, “Exploration of 2-((Pyridin-4-ylmethyl)amino)nicotinamide Derivatives as Potent Reversal Agents against P-Glycoprotein-Mediated Multidrug Resistance” (J Med Chem, 2017).

Legend:
K562/A02 [1] = experiment: Cytotoxicity against human K562/A02 cells overexpressing P-gp after 48 hrs by MTT assay; type: functional, cell-based; settings: K562/A02, 48 h
In short: (§1)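 MTT viability in parental K562 and P-gp-overexpressing K562/A02 cells. Compound alone at a concentration series gives the IC50. Mean ± SD of three independent tests.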

K562 [2] = experiment: Cytotoxicity against human K562 cells after 48 hrs by MTT assay; type: functional, cell-based; settings: K562, 48 h; in short: as §1
[3] = biological target: T1, ATP-dependent translocase ABCB1 (Homo sapiens, UniProt P08183); experiment: Inhibition of ABCB1 in human K562/A02 cells assessed as potentiation of adriamycin-mediated cytotoxicity by measuring reduction in ADR IC50 at 5 uM after 48 hrs by MTT assay relative to control; type: cell-based
T1 sequence (P08183 whole entry): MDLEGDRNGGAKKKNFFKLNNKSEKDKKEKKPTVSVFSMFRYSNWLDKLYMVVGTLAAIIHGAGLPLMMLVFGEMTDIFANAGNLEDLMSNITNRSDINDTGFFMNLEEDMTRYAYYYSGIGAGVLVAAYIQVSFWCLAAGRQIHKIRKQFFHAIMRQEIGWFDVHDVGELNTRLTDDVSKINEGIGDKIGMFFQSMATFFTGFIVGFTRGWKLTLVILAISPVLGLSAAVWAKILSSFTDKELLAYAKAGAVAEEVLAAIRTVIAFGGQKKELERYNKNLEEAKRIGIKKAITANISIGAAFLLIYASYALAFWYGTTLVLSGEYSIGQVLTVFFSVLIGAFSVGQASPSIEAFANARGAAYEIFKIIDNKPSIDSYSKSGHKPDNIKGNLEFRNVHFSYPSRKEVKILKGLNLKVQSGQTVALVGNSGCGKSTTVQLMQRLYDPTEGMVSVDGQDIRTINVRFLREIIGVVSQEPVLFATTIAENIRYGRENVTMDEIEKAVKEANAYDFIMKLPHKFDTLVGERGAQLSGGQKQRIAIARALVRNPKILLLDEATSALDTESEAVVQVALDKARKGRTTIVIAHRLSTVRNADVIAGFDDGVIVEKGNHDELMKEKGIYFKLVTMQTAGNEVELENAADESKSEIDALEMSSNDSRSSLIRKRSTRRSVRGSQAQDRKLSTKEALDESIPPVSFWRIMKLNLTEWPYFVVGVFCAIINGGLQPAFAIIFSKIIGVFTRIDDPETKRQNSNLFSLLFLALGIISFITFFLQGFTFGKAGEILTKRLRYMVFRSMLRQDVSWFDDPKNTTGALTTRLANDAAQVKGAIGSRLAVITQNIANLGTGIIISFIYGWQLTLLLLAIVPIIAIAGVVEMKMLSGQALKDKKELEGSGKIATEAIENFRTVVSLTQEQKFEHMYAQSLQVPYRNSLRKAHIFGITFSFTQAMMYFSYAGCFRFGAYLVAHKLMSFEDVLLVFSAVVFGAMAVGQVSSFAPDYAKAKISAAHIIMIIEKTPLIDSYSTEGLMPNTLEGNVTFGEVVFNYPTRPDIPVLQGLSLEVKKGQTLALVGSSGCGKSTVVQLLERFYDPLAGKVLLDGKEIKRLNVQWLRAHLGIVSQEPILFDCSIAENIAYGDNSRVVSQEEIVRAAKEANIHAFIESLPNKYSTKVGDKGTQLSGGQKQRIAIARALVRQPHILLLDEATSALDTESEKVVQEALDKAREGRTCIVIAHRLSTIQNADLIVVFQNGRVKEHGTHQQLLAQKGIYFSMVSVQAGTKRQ
In short: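 K562/A02 cells exposed to a series of adriamycin concentrations with modulator at 5.0 µM; 0.1% DMSO as solvent control. IC50 read by MTT. Reversal fold = IC50 without inhibitor / IC50 with inhibitor. Mean ± SD of three independent tests.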

[4] = (§2) Cytotoxicity against human K562/A02 cells assessed as cell survival at 5 uM after 48 hrs by MTT assay relative to control; type: cell-based; settings: K562/A02 cells, read-out: Survival
In short: (§3)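 MTT viability assay in P-gp-overexpressing, ADM-resistant K562/A02 cells, alongside parental K562. […] Values are mean ± SD of three independent tests.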

K562/A02 [5] = experiment: as §2; type: cell-based; settings: k562/a02, 48 h, 5 µM; in short: as §3
K562 [6] = experiment: Resistance index, ratio of IC50 for human K562/A02 cells to IC50 for human K562 cells; type: functional
In short: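 Adriamycin IC50 measured by MTT in K562/A02 and in parental K562 cells. Fold resistance is the ratio of the resistant-line IC50 to the sensitive-line IC50. Mean ± SD of three independent tests.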

[7] = biological target: T1, ATP-dependent translocase ABCB1; experiment: Substrate activity at ABCB1 ATPase in human ABCB1 membrane fraction assessed as increase in ATPase activity at 50 uM preincubated with compound followed by addition of MgATP measured after 1 hr by luciferase reporter gene assay relative to control; type: cell membranes
[8] = biological target: T1, ATP-dependent translocase ABCB1; experiment: Inhibition of ABCB1 in human K562/A02 cells assessed as increase in intracellular Rh123 accumulation at 5 uM up to 90 mins by flow cytometry; type: cell-based; settings: 1.5 h
In short: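 K562/A02 cells treated with 5.0 µM modulator; Rh123-associated mean fluorescence intensity read by flow cytometry at 5, 10, 25, 30, 60 and 90 min. Untreated cells as negative control. Mean ± SD of three experiments.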

[9] = Inhibition of CYP3A4 in rat liver microsomes assessed as 6beta-hydroxytestosterone formation using testosterone as substrate by reverse-phase HPLC analysis; type: ADME

| SMILES | IC50 (K562/A02 [1]) [µM] | IC50 (K562 [2]) [µM] | fold change (FC) [3] | viability at 48 h, 5 µM [4] [%] | Activity (K562/A02 [5]) | Ratio IC50 (K562 [6]) | fold change (FC) [7] | inhibition (INH) [8] | inhibition (INH) [9] |
| --- | --- | --- | --- | --- | --- | --- | --- | --- | --- |
| COc1cccc(NC(=O)c2cccnc2NCc2ccncc2)c1 | > 100 | > 100 | 3.76 | > 90 | – | – | – | – | – |
| O=C(Nc1ccc(N2CCCCC2)cc1)c1cccnc1NCc1ccncc1 | > 100 | > 100 | 5.21 | > 90 | – | – | – | – | – |
| COc1ccc(CCNC(=O)c2cccnc2NCc2ccncc2)cc1OC | > 100 | > 100 | 16.6 | > 90 | – | – | – | – | – |
| COc1cc(NC(=O)c2cccnc2NCc2ccncc2)cc(OC)c1OC | > 100 | > 100 | 3.51 | > 90 | – | – | – | – | – |
| CC(C)(C)c1ccc(NC(=O)c2cccnc2NCc2ccncc2)cc1 | > 100 | > 100 | 4.27 | > 90 | – | – | – | – | – |
| O=C(NC(c1ccccc1)c1ccccc1)c1cccnc1NCc1ccncc1 | > 100 | > 100 | 3.94 | – | Non-Toxic | – | – | – | – |
| O=C(Nc1ccc(CCN2CCOCC2)cc1)c1cccnc1NCc1ccncc1 | > 100 | > 100 | 5.64 | – | Non-Toxic | – | – | – | – |
| COc1cccc2c1C(=O)c1c(O)c3c(c(O)c1C2=O)C[C@@](O)(C(=O)CO)C[C@@H]3O[C@H]1C[C@H](N)[C@H](O)[C@H](C)O1.Cl [DOXORUBICIN HYDROCHLORIDE] | 54 to 56.8 | 0.51 to 0.58 | – | – | – | 105.8 | – | – | – |
| O=C(Nc1nc2ccccc2[nH]1)c1cccnc1NCc1ccncc1 | > 100 | > 100 | 1.69 | > 90 | – | – | – | – | – |
| CN1CCN(CCc2ccc(NC(=O)c3cccnc3NCc3ccncc3)cc2)CC1 | > 100 | > 100 | 2.04 | – | Non-Toxic | – | – | – | – |
| COc1cc2c(cc1OC)C(c1ccccc1)N(C(=O)c1cccnc1NCc1ccncc1)CC2 (stereo unspecified) | > 100 | > 100 | 2.96 | – | Non-Toxic | – | – | – | – |
| O=C(NCc1ccncc1)c1cccnc1NCc1ccncc1 | > 100 | > 100 | 7.92 | > 90 | – | – | – | – | – |
| O=C(c1cccnc1NCc1ccncc1)N1CCC(N2CCCCC2)CC1 | > 100 | 51.4 | 1.2 | > 90 | – | – | – | – | – |
| O=C(Nc1ccc2c(c1)Cc1ccccc1-2)c1cccnc1NCc1ccncc1 | > 100 | 70 | 13.65 | – | Non-Toxic | – | – | – | – |
| COc1ccc(CN(C)C(=O)c2cccnc2NCc2ccncc2)cc1OC | > 100 | > 100 | 9.58 | > 90 | – | – | – | – | – |
| O=C(c1cccnc1NCc1ccncc1)N(Cc1ccccc1)Cc1ccccc1 | 82.2 | 76.4 | 10.14 | – | Non-Toxic | – | – | – | – |
| O=C(Nc1ccc(OC(F)(F)F)cc1)c1cccnc1NCc1ccncc1 | 28.7 | 24.2 | 8.42 | > 90 | – | – | – | – | – |
| COc1cccc(-c2nnc(NC(=O)c3cccnc3NCc3ccncc3)s2)c1 | > 100 | 39.5 | 4.6 | > 90 | – | – | – | – | – |

| SMILES | IC50 (K562/A02 [1]) [µM] | IC50 (K562 [2]) [µM] | fold change (FC) [3] | viability at 48 h, 5 µM [4] [%] | Activity (K562/A02 [5]) | Ratio IC50 (K562 [6]) | fold change (FC) [7] | inhibition (INH) [8] | inhibition (INH) [9] |
| --- | --- | --- | --- | --- | --- | --- | --- | --- | --- |
| COc1cc2c(cc1OC)C(Cc1cccc3ccccc13)N(C(=O)c1cccnc1NCc1ccncc1)CC2 (stereo unspecified) | > 100 | > 100 | 2.51 | – | Non-Toxic | – | – | – | – |
| O=C(Nc1ccc(-c2ccccc2)cc1)c1cccnc1NCc1ccncc1 | 27.9 | 17 | 12.69 | > 90 | – | – | – | – | – |
| O=C(NC1CCCc2ccccc21)c1cccnc1NCc1ccncc1 (stereo unspecified) | > 100 | 66.1 | 4.24 | > 90 | – | – | – | – | – |
| COc1ccc(NC(=O)c2cccnc2NCc2ccncc2)cc1Cl | > 100 | > 100 | 5.29 | > 90 | – | – | – | – | – |
| COc1ccc(CCN(C)CCCC(C#N)(c2ccc(OC)c(OC)c2)C(C)C)cc1OC (stereo unspecified) | 31.3 to 33.6 | 36.7 to 37.3 | – | – | – | – | 2.56 | Active | – |
| O=C(Nc1ccc(F)c(Cl)c1)c1cccnc1NCc1ccncc1 | 27.9 | 78.9 | 6.6 | > 90 | – | – | – | – | – |
| COc1ccc(C2c3cc(OC)c(OC)cc3CCN2C(=O)c2cccnc2NCc2ccncc2)cc1OC (stereo unspecified) | > 100 | > 100 | 3.44 | – | Non-Toxic | – | – | – | – |
| O=C(c1ccccc1)c1ccccc1NC(=O)c1cccnc1NCc1ccncc1 | > 100 | > 100 | 1.28 | – | Non-Toxic | – | – | – | – |
| Cc1cccc(Cl)c1NC(=O)c1cnc(NC(=O)c2cccnc2NCc2ccncc2)s1 | 86 | 57.7 | 7.95 | – | Non-Toxic | – | – | – | – |
| O=C(Nc1ccc(N2CCOCC2)cc1)c1cccnc1NCc1ccncc1 | > 100 | > 100 | 18.8 | > 90 | – | – | – | – | – |
| O=C(Nc1cccc2ccccc12)c1cccnc1NCc1ccncc1 | > 100 | > 100 | 7.74 | > 90 | – | – | – | – | – |
| CC(=O)N1CCN(c2ccc(OCC3COC(Cn4ccnc4)(c4ccc(Cl)cc4Cl)O3)cc2)CC1 (stereo unspecified) [KETOCONAZOLE] | – | – | – | – | – | – | – | – | Dose-dependent effect |
| CN1CCN(c2ccc(NC(=O)c3cccnc3NCc3ccncc3)cc2)CC1 | > 100 | > 100 | 4.93 | > 90 | – | – | – | – | – |
| COc1cc2c(cc1OC)C(C(C)(C)C)N(C(=O)c1cccnc1NCc1ccncc1)CC2 (stereo unspecified) | > 100 | > 100 | 2.66 | – | Non-Toxic | – | – | – | – |
| COc1cc2c(cc1OC)CN(C(=O)c1cccnc1NCc1ccncc1)CC2 | 85.7 | 72.5 | 17.97 | – | Non-Toxic | – | – | – | – |
| COc1cc2c(cc1OC)C(c1ccco1)N(C(=O)c1cccnc1NCc1ccncc1)CC2 (stereo unspecified) | > 100 | > 100 | 1.52 | – | Non-Toxic | – | – | – | – |
| O=C(NCCc1cccs1)c1cccnc1NCc1ccncc1 | > 100 | > 100 | 1.37 | > 90 | – | – | – | – | – |
